In ChEMBL document CHEMBL1148725, “2,2,2-Trichloro-N-({2-[2-(dimethylamino)ethyl]-1,3-dioxo-2,3-dihydro-1H-benzo[de]isoquinolin- 5-yl}carbamoyl)acetamide (UNBS3157), a novel nonhematotoxic naphthalimide derivative with potent antitumor activity” (J Med Chem, 2007):
Calls of active or inactive are those of the source. No cut-off for these calls is given here.

Key:
[1] = test system: Mus musculus; test: Hematotoxicity in B6D2F1 mouse assessed as WBC count at 2.5 mg/kg, iv; type: organism-based; set-up: dose 2.5 mg/kg, route intravenous; details: in vivo
[2] = test system: Mus musculus; test: Hematotoxicity in B6D2F1 mouse assessed as platelet count at 10 mg/kg, po; type: organism-based; set-up: dose 10 mg/kg, route oral; details: in vivo
[3] = test system: Mus musculus; test: Toxicity in B6D2F1 mouse at 40 mg/kg, ip; type: organism-based; set-up: dose 40 mg/kg, route intraperitoneal; details: in vivo
[4] = test system: Mus musculus; test: Hematotoxicity in B6D2F1 mouse assessed as RBC count at 2.5 mg/kg, iv; type: organism-based; set-up: dose 2.5 mg/kg, route intravenous; details: in vivo
[5] = test system: Mus musculus; test: Hematotoxicity in B6D2F1 mouse assessed as RBC count at 5 mg/kg, po; type: organism-based; set-up: dose 5 mg/kg, route oral; details: in vivo
[6] = test system: Mus musculus; test: Hematotoxicity in B6D2F1 mouse assessed as WBC count at 5 mg/kg, iv; type: organism-based; set-up: dose 5 mg/kg, route intravenous; details: in vivo
[7] = Toxicity in ip dosed B6D2F1 mouse; type: organism-based; details: in vivo
Procedure, shortened: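 Acute MTD was set by a single i.p. dose to groups of three healthy female B6D2F1 mice, at 2.5, 5, 10, 20, 40, 80 and 160 mg/kg. The MTD is the dose just below the lowest dose that killed at least one mouse.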

[8] = test system: Mus musculus; test: Toxicity in B6D2F1 mouse at 80 mg/kg, ip; type: organism-based; set-up: dose 80 mg/kg, route intraperitoneal; details: in vivo
Procedure, shortened: (§1)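 Healthy female B6D2F1 mice, 10 per group, dosed i.p. in DMSO/saline (5:95 v/v) three times weekly for five weeks at two levels set relative to MTD; sacrificed 3 days after final dose; platelet, RBC and WBC counted by Coulter counter.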

[9] = test system: LoVo; test: Antiproliferative activity against LoVo cells after 72 hrs by MTT assay; type: functional, cell-based, Homo sapiens
Procedure, shortened: (§2)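 Cells cultured with each compound for three days; growth then read by the MTT colorimetric assay and reported as IC50 (µM).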

[10] = Antiproliferative activity against Hs683 cells after 72 hrs by MTT assay; type: functional, cell-based, Homo sapiens, Hs 683; procedure, shortened: as §2
[11] = test system: Mus musculus; test: Hematotoxicity in B6D2F1 mouse assessed as platelet count at 2.5 mg/kg, po; type: organism-based; set-up: dose 2.5 mg/kg, route oral; details: in vivo
[12] = test system: L1210; test: Antitumor activity in L1210 cells xenografted B6D2F1 mouse at 20 mg/kg, ip relative to control; type: functional; details: route intraperitoneal
Procedure, shortened: (§3)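 Mice grafted with L1210 leukaemia cells on day 0, then dosed i.p. four times weekly on days 1-4 and 8-11. Five mice per group. Outcome is %T/C, the median survival of treated over control. Kruskal-Wallis test followed by Dunn comparisons against control.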

[13] = test system: MCF7; test: Antiproliferative activity against MCF7 cells after 72 hrs by MTT assay; type: functional, cell-based, Homo sapiens; procedure, shortened: as §2
[14] = test system: L1210; test: Antitumor activity in L1210 cells xenografted B6D2F1 mouse at 5 mg/kg, ip relative to control; type: functional; details: route intraperitoneal; procedure, shortened: as §3
[15] = Antiproliferative activity against U373MG cells after 72 hrs by MTT assay; type: functional, cell-based, Homo sapiens, U-373MG ATCC; procedure, shortened: as §2
[16] = test system: L1210; test: Antitumor activity in L1210 cells xenografted B6D2F1 mouse at 10 mg/kg, ip relative to control; type: functional; details: route intraperitoneal; procedure, shortened: as §3
[17] = test system: A549; test: Antiproliferative activity against A549 cells after 72 hrs by MTT assay; type: functional, cell-based, Homo sapiens; procedure, shortened: as §2
[18] = test system: HCT-15; test: Antiproliferative activity against HCT15 cells after 72 hrs by MTT assay; type: functional, cell-based, Homo sapiens; procedure, shortened: as §2
[19] = test system: Mus musculus; test: Hematotoxicity in B6D2F1 mouse assessed as RBC count at 10 mg/kg, po; type: organism-based; set-up: dose 10 mg/kg, route oral; details: in vivo
[20] = species on record: Homo sapiens; test: Inhibition of human topoisomerase 2 at 50 uM by plasmid linearization assay
[21] = test system: Mus musculus; test: Hematotoxicity in B6D2F1 mouse assessed as platelet count at 2.5 mg/kg, iv; type: organism-based; set-up: dose 2.5 mg/kg, route intravenous; details: in vivo
[22] = test system: L1210; test: Antitumor activity in L1210 cells xenografted B6D2F1 mouse at 80 mg/kg, ip relative to control; type: functional; details: route intraperitoneal; procedure, shortened: as §3
[23] = test system: Mus musculus; test: Hematotoxicity in B6D2F1 mouse assessed as platelet count at 5 mg/kg, iv; type: organism-based; set-up: dose 5 mg/kg, route intravenous; details: in vivo
[24] = test system: L1210; test: Antitumor activity in L1210 cells xenografted B6D2F1 mouse at 40 mg/kg, ip relative to control; type: functional; details: route intraperitoneal; procedure, shortened: as §3
[25] = test system: Mus musculus; test: Hematotoxicity in B6D2F1 mouse assessed as WBC count at 2.5 mg/kg, po; type: organism-based; set-up: dose 2.5 mg/kg, route oral; details: in vivo
[26] = test system: Mus musculus; test: Hematotoxicity in B6D2F1 mouse assessed as platelet count at 5 mg/kg, po; type: organism-based; set-up: dose 5 mg/kg, route oral; details: in vivo
[27] = test system: Mus musculus; test: Hematotoxicity in B6D2F1 mouse assessed as WBC count at 10 mg/kg, po; type: organism-based; set-up: dose 10 mg/kg, route oral; details: in vivo
[28] = test system: Mus musculus; test: Hematotoxicity in B6D2F1 mouse assessed as RBC count at 2.5 mg/kg, po; type: organism-based; set-up: dose 2.5 mg/kg, route oral; details: in vivo
[29] = test system: Mus musculus; test: Hematotoxicity in B6D2F1 mouse assessed as WBC count at 5 mg/kg, po; type: organism-based; set-up: dose 5 mg/kg, route oral; details: in vivo
[30] = test system: Mus musculus; test: Hematotoxicity in B6D2F1 mouse assessed as RBC count at 5 mg/kg, iv; type: organism-based; set-up: dose 5 mg/kg, route intravenous; details: in vivo
[31] = test system: Mus musculus; test: Hematotoxicity in ip dosed B6D2F1 mouse assessed as decrease in RBC count; type: organism-based; details: in vivo
Procedure, shortened: (§4)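 Healthy female B6D2F1 mice, 10 per group, dosed i.p. three times weekly for five weeks at two dose levels set relative to MTD. Vehicle DMSO/saline 5:95 v/v. Killed 3 days after the last dose; blood platelet, RBC and WBC counts taken with a Coulter counter.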

[32] = test system: Mus musculus; test: Hematotoxicity in B6D2F1 mouse assessed as platelet count at 20 mg/kg, po; type: organism-based; set-up: dose 20 mg/kg, route oral; details: in vivo
[33] = test system: Mus musculus; test: Hematotoxicity in B6D2F1 mouse assessed as platelet count at 10 mg/kg, iv; type: organism-based; set-up: dose 10 mg/kg, route intravenous; details: in vivo
[34] = test system: L1210; test: Antitumor activity in L1210 cells xenografted B6D2F1 mouse at 120 mg/kg, ip relative to control; type: functional; details: route intraperitoneal; procedure, shortened: as §3
[35] = test system: Mus musculus; test: Toxicity in B6D2F1 mouse at 120 mg/kg, ip; type: organism-based; set-up: dose 120 mg/kg, route intraperitoneal; details: in vivo; procedure, shortened: as §1
[36] = test system: Mus musculus; test: Hematotoxicity in ip dosed B6D2F1 mouse assessed as decrease in platelet count; type: organism-based; details: in vivo; procedure, shortened: as §4
[37] = test system: Mus musculus; test: Hematotoxicity in B6D2F1 mouse assessed as RBC count at 10 mg/kg, iv; type: organism-based; set-up: dose 10 mg/kg; details: in vivo
[38] = test system: Mus musculus; test: Hematotoxicity in B6D2F1 mouse assessed as RBC count at 20 mg/kg, po; type: organism-based; set-up: dose 20 mg/kg, route oral; details: in vivo
[39] = test system: Mus musculus; test: Hematotoxicity in B6D2F1 mouse assessed as WBC count at 40 mg/kg, po; type: organism-based; set-up: dose 40 mg/kg, route oral; details: in vivo
[40] = test system: Mus musculus; test: Hematotoxicity in B6D2F1 mouse assessed as WBC count at 20 mg/kg, po; type: organism-based; set-up: dose 20 mg/kg, route oral; details: in vivo
[41] = test system: Mus musculus; test: Hematotoxicity in B6D2F1 mouse assessed as RBC count at 40 mg/kg, po; type: organism-based; set-up: dose 40 mg/kg, route oral; details: in vivo
[42] = test system: Mus musculus; test: Hematotoxicity in B6D2F1 mouse assessed as platelet count at 40 mg/kg, po; type: organism-based; set-up: dose 40 mg/kg, route oral; details: in vivo
[43] = test system: Mus musculus; test: Hematotoxicity in B6D2F1 mouse assessed as WBC count at 10 mg/kg, iv; type: organism-based; set-up: dose 10 mg/kg, route intravenous; details: in vivo

With `CC(=O)Nc1cc2c3c(cccc3c1)C(=O)N(CCN(C)C)C2=O` the Activity [1] was 3.97 10^3 /uL, the Activity [2] was 922 10^3 /uL and the Activity [3] was “Toxic”. The Activity [4] was 9.74 10^6 /uL, the Activity [5] was 10.25 10^6 /uL and the Activity [6] was 2.5 10^3 /uL. The MTD [7] was 40 mg/kg, the Activity [8] was “Toxic” and the IC50 ([9]; Homo sapiens, LoVo, 72 h) was greater than 10 µM. For the same compound, the IC50 ([10]; Homo sapiens, Hs 683, 72 h) was greater than 10 µM, the Activity [11] was 961 10^3 /uL and the Activity [12] was greater than 300%. It also gave an IC50 ([13]; Homo sapiens, MCF7, 72 h) greater than 10 µM, an Activity [14] of 111% and an IC50 ([15]; Homo sapiens, U373 MG, 72 h) of 9 µM. The Activity [16] was 149%, the IC50 ([17]; Homo sapiens, A549, 72 h) was greater than 10 µM and the IC50 ([18]; Homo sapiens, HCT-15, 72 h) was 7.8 µM. The Activity [19] was 9.64 10^6 /uL, the Activity [20] was “Active” and the Activity [21] was 470 10^3 /uL. For the same compound, the Activity [22] was 47%, the Activity [23] was 351 10^3 /uL and the Activity [24] was 48%. The Activity [25] was 2.66 10^3 /uL, the Activity [26] was 968 10^3 /uL and the Activity [27] was 2.66 10^3 /uL. For the same compound, the Activity [28] was 10.01 10^6 /uL, the Activity [29] was 2.74 10^3 /uL and the Activity [30] was 9.59 10^6 /uL.

For `CN(C)CCN1C(=O)c2cccc3cc(/N=C\c4cc(O)ccc4O)cc(c23)C1=O`, the Activity [31] was “Toxic”, the Activity [32] was 1007 10^3 /uL and the Activity [2] was 909 10^3 /uL. The Activity [33] was 443 10^3 /uL, the Activity [6] was 3.09 10^3 /uL and the Activity [34] was 42%. For the same compound, the MTD [7] was greater than 160 mg/kg, the IC50 ([9]; lovo) was 8.4 µM and the IC50 ([10]; hs 683) was greater than 10 µM. The Activity [35] was “Toxic”, the Activity [12] was 148% and the IC50 ([13]; mcf7) was greater than 10 µM. For the same compound, the IC50 ([15]; u-373mg atcc) was 7.8 µM, the Activity [36] was “Toxic” and the Activity [37] was 9.54 10^6 /uL. It also gave an Activity [16] of 151%, an IC50 ([17]; a549) of 9.1 µM and an IC50 ([18]; hct-15) greater than 10 µM. The Activity [19] was 10.22 10^6 /uL, the Activity [38] was 9.92 10^6 /uL and the Activity [22] was greater than 300%. The Activity [23] was 498 10^3 /uL, the Activity [24] was 232% and the Activity [39] was 4.07 10^3 /uL. The Activity [27] was 2.36 10^3 /uL, the Activity [40] was 2.17 10^3 /uL and the Activity [41] was 7.87 10^6 /uL. For the same compound, the Activity [42] was 1033 10^3 /uL, the Activity [43] was 3.05 10^3 /uL and the Activity [30] was 9.48 10^6 /uL.
